How the values were obtained:
[1] = system: KM12; assay: Antiproliferative activity against human KM12 cells after 48 hrs; type: functional; conditions: Homo sapiens, KM12, 48 h
In short: (§1)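 NCI 60-cell screen. Cells were grown in RPMI 1640 with 5% FBS and 2 mM L-glutamine, then plated at 5,000–40,000 cells/well according to doubling time and preincubated for 24 h at 37 °C in 5% CO2. Compounds were dissolved in DMSO at 400× the top final concentration and tested at five 10-fold dilutions from 10−4 to 10−8 M for 48 h. Growth was read spectrophotometrically; GI50 is 50% net protein reduction.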

[2] = system: MCF7; assay: Drug level in human MCF7 cells at 10 uM per 10^6 cells after 0.5 hrs; type: ADME, cell-based; conditions: mcf7, 0.5 h
In short: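 MCF7 cells kept in RPMI 1640 with 10% fetal calf serum at 37 °C, 5% CO2, then treated with 10 μM analog. Intracellular analog measured over time by HPLC-MS in positive-ion MRM mode. Quantified against calibration curves made by spiking an artificial matrix with standards plus internal standard, using analyte/IS peak-area ratios and linear regression. Reported as pmol per 1×10^6 cells.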

[3] = system: SNB-19; assay: Antiproliferative activity against human SNB19 cells after 48 hrs; type: functional; conditions: SNB-19, 48 h; in short: as §1
[4] = system: MCF7; assay: Antiproliferative activity against human MCF7 cells after 48 hrs; type: functional, cell-based; conditions: MCF7, 48 h
[5] = system: UACC-257; assay: Antiproliferative activity against human UACC257 cells after 48 hrs; type: functional; conditions: UACC-257, 48 h
In short: (§2)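 NCI 60-cell-line screen. Lines grown in RPMI 1640 with 5% fetal bovine serum and 2 mM L-glutamine, plated at 5,000–40,000 cells/well according to doubling time, left 24 h at 37 °C in 5% CO2. Drug stocks in DMSO at 400-fold the top final concentration. Five 10-fold dilutions, 10−4 to 10−8 M, incubated 48 h. Growth read spectrophotometrically as net protein; GI50 taken as 50% reduction.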

[6] = system: NCI-H322M; assay: Antiproliferative activity against human NCI-H322M cells after 48 hrs; type: functional; in short: as §1
[7] = system: Hs-578T; assay: Antiproliferative activity against human HS578T cells after 48 hrs; type: functional; in short: as §1
[8] = system: OVCAR-5; assay: Antiproliferative activity against human OVCAR5 cells after 48 hrs; type: functional; conditions: OVCAR-5, 48 h; in short: as §1
[9] = system: M14; assay: Antiproliferative activity against human M14 cells after 48 hrs; type: functional; conditions: M14, 48 h; in short: as §1
[10] = system: UACC-62; assay: Antiproliferative activity against human UACC62 cells after 48 hrs; type: functional; conditions: UACC-62, 48 h; in short: as §2
[11] = Antiproliferative activity against human HL60(TB) cells after 48 hrs; type: functional, HL-60(TB); conditions: HL-60, 48 h
In short: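 NCI 60-line panel screen: cells grown in RPMI 1640 with 5% fetal bovine serum and 2 mM L-glutamine, plated at 5,000–40,000 cells/well by doubling time, and preincubated 24 h at 37 °C in 5% CO2. Drugs were solubilised in DMSO at 400-fold the final maximum and tested at five 10-fold dilutions from 10−4 to 10−8 M for 48 h. Net protein was read spectrophotometrically, and the concentration giving 50% reduction was reported as log10 GI50.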

[12] = system: NCI-H226; assay: Antiproliferative activity against human NCI-H226 cells after 48 hrs; type: functional; conditions: NCI-H226, 48 h; in short: as §1
[13] = system: OVCAR-8; assay: Antiproliferative activity against human OVCAR8 cells after 48 hrs; type: functional; conditions: OVCAR-8, 48 h; in short: as §1
[14] = system: CAKI-1; assay: Antiproliferative activity against human CAKI1 cells after 48 hrs; type: functional; conditions: CAKI-1, 48 h; in short: as §1
[15] = system: SNB-75; assay: Antiproliferative activity against human SNB75 cells after 48 hrs; type: functional; conditions: SNB-75, 48 h; in short: as §1
[16] = system: HT-29; assay: Antiproliferative activity against human HT29 cells after 48 hrs; type: functional; conditions: HT-29, 48 h; in short: as §1
[17] = system: HCT-15; assay: Antiproliferative activity against human HCT15 cells after 48 hrs; type: functional; conditions: Homo sapiens, HCT-15, 48 h; in short: as §1
[18] = system: CCRF-CEM; assay: Antiproliferative activity against human CCRF-CEM cells after 48 hrs; type: functional; in short: as §1
[19] = system: RXF 393; assay: Antiproliferative activity against human RXF393 cells after 48 hrs; type: functional; conditions: RXF 393, 48 h; in short: as §1
[20] = system: T47D; assay: Antiproliferative activity against human T47D cells after 48 hrs; type: functional; in short: as §2
[21] = Antiproliferative activity against human […] cells after 48 hrs; type: functional; in short: as §1
[22] = system: SN12C; assay: Antiproliferative activity against human SN12C cells after 48 hrs; type: functional; in short: as §1
[23] = system: OVCAR-3; assay: Antiproliferative activity against human OVCAR-3 cells after 48 hrs; type: functional; conditions: OVCAR-3, 48 h; in short: as §1
[24] = system: IGROV-1; assay: Antiproliferative activity against human IGROV1 cells after 48 hrs; type: functional; conditions: IGROV-1, 48 h; in short: as §1
[25] = system: SW-620; assay: Antiproliferative activity against human SW620 cells after 48 hrs; type: functional; conditions: SW-620, 48 h; in short: as §2
[26] = system: SK-MEL-5; assay: Antiproliferative activity against human SKMEL5 cells after 48 hrs; type: functional; conditions: SK-MEL-5, 48 h, read-out: Log LC50 (the source's name) (converted); in short: as §1
[27] = system: HOP-62; assay: Antiproliferative activity against human HOP62 cells after 48 hrs; type: functional; conditions: HOP-62, 48 h; in short: as §1
[28] = read-out: Log LC50 (the source's name) (converted)

Compound: CCCCCCCCCCCCCCN[C@H](C)[C@@H](O)c1ccccc1.Cl
- GI50 [1]: 1.82 µM
- CC50 [1, 28]: 5.62 µM
- TGI ([1]; read-out: Log TGI (converted)): 3.16 µM
- Drug uptake [2]: 3600 pmol
- GI50 [3]: 1.74 µM
- TGI ([3]; read-out: Log TGI (converted)): 3.09 µM
- IC50 [4]: 3.5 µM
- GI50 [5]: 1.66 µM
- CC50 [5, 28]: 6.46 µM
- TGI ([5]; read-out: Log TGI (converted)): 3.31 µM
- GI50 [6]: 1.91 µM
- CC50 [6, 28]: 5.89 µM
- TGI ([6]; read-out: Log TGI (converted)): 3.31 µM
- GI50 [7]: 2.51 µM
- LC50 [7]: 46.8 µM
- TGI ([7]; read-out: Log TGI (converted)): 5.5 µM
- GI50 [8]: 2 µM
- CC50 [8, 28]: 6.17 µM
- TGI ([8]; read-out: Log TGI (converted)): 3.47 µM
- GI50 [9]: 1.86 µM
- LC50 [9]: 6.17 µM
- TGI ([9]; read-out: Log TGI (converted)): 3.39 µM
- GI50 [10]: 1.82 µM
- LC50 [10]: 6.61 µM
- TGI ([10]; read-out: Log TGI (converted)): 3.47 µM
- GI50 [11]: 0.0871 µM
- LC50 [11]: 6.61 µM
- TGI ([11]; read-out: Log TGI (converted)): 2.51 µM
- GI50 [12]: 1.86 µM
- CC50 [12, 28]: 7.08 µM
- TGI ([12]; read-out: Log TGI (converted)): 3.63 µM
- GI50 [13]: 1.82 µM
- TGI ([13]; read-out: Log TGI (converted)): 3.8 µM
- GI50 [14]: 1.95 µM
- CC50 [14, 28]: 5.75 µM
- TGI ([14]; read-out: Log TGI (converted)): 3.39 µM
- GI50 [15]: 2.09 µM
- CC50 [15, 28]: 7.08 µM
- TGI ([15]; read-out: Log TGI (converted)): 3.89 µM
- GI50 [16]: 1.78 µM
- LC50 [16]: 5.75 µM
- TGI ([16]; read-out: Log TGI (converted)): 3.24 µM
- GI50 [17]: 1.82 µM
- LC50 [17]: 5.89 µM
- TGI ([17]; read-out: Log TGI (converted)): 3.24 µM
- GI50 [18]: 1.45 µM
- CC50 [18, 28]: 7.59 µM
- TGI ([18]; read-out: Log TGI (converted)): 3.31 µM
- GI50 [19]: 1.38 µM
- CC50 [19, 28]: 5.5 µM
- TGI ([19]; read-out: Log TGI (converted)): 2.75 µM
- GI50 [20]: 2.29 µM
- CC50 [20, 28]: 7.76 µM
- TGI ([20]; read-out: Log TGI (converted)): 4.17 µM
- GI50 [21]: 1.62 µM
- LC50 [21]: 6.03 µM
- TGI ([21]; read-out: Log TGI (converted)): 3.09 µM
- GI50 [22]: 1.78 µM
- LC50 (50% net cell kill) [22]: 6.76 µM
- TGI ([22]; read-out: Log TGI (converted)): 3.47 µM
- GI50 [23]: 1.74 µM
- LC50 [23]: 6.03 µM
- TGI ([23]; read-out: Log TGI (converted)): 3.24 µM
- GI50 [24]: 1.62 µM
- LC50 [24]: 5.75 µM
- TGI ([24]; read-out: Log TGI (converted)): 3.09 µM
- GI50 [25]: 2.14 µM
- LC50 (concentration killing 50% of cells) [25]: 7.94 µM
- TGI ([25]; read-out: Log TGI (converted)): 4.17 µM
- CC50 [26]: 100 µM
- GI50 [27]: 1.86 µM
- CC50 [27, 28]: 5.89 µM
- TGI ([27]; read-out: Log TGI (converted)): 3.31 µM
